Some results are limits rather than exact numbers.

Data set [1] is described as follows: Intrinsic and predicted hepatic clearance in mouse liver microsomes. The class given is in vitro ADME. The conditions noted are these: for CLint scaled / Predicted hepatic clearance mCLHEP: mouse, liver microsomes. In short, it runs like this: (§1)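 Part of an outsourced Tier 1 in vitro DMPK panel. Intrinsic clearance was measured in liver microsomes from the species named in each line and scaled. Predicted hepatic clearance was derived from the same microsomal experiments.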

The nature of data set [2]: Intrinsic and predicted hepatic clearance in human liver microsomes. The class given is in vitro ADME. In short, it runs like this: as §1
The next data set has as its target T1, GIRK1/2 (Homo sapiens, UniProt P48051+P48549).
T1 sequence (P48549 1-501): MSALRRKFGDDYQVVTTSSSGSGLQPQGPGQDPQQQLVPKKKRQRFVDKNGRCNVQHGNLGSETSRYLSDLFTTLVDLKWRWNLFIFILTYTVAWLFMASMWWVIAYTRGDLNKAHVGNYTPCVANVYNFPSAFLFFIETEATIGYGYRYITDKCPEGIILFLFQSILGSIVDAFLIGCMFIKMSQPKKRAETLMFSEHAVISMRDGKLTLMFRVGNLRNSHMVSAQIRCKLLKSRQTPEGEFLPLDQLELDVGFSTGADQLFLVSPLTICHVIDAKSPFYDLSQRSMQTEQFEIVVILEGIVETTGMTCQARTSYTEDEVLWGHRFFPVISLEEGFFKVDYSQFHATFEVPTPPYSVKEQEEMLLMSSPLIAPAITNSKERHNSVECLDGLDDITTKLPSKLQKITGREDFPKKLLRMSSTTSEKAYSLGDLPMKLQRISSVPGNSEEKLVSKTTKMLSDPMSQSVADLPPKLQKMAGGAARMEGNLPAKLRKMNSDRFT
T1 sequence (P48051 1-423): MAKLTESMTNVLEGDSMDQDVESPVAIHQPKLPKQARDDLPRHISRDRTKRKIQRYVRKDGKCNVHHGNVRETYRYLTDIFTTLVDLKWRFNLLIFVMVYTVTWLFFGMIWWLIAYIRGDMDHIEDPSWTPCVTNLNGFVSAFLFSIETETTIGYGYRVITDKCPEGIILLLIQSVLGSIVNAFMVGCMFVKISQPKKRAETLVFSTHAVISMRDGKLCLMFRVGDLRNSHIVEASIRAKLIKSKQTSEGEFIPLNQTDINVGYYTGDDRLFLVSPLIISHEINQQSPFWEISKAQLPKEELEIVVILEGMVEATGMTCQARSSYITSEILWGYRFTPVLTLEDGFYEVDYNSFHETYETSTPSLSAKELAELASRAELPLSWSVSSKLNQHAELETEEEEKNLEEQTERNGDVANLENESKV
Put plainly: Thallium flux assay, GIRK1/2 expressing HEK293 cells. The class given is cell-based. The following applies: for Selectivity GIRK1/2 vs GIRK1/4 (in words): thallium flux; for Loss of GIRK1/2 potency/activity relative to 15a: compared with parent amide/phenyl compound 15a.

Data set [3] in a line: Stability in Human Liver S9 fractions. The format is in vitro ADME.
The nature of data set [4]: Plasma unbound fraction, mouse plasma. The class given is in vitro ADME.

Consider `Cc1cc(NC(=O)Cn2nnc(-c3ccccc3)n2)n(CC2CCCCC2)n1` [15q], for which the intrinsic metabolic clearance (CLint scaled) in data set [1] was greater than 5930 mL/min/kg; in data set [2] (human, liver microsomes) it was 753 mL/min/kg. Moreover, the “Selectivity GIRK1/2 vs GIRK1/4 (in words)” value at GIRK1/2 is “lost selectivity between GIRK1/2 and GIRK1/4”.

For the molecule `Cc1cc(NC(=O)Cn2nnc(-c3ccccc3)n2)n(C2CCS(=O)(=O)C2)n1` (stereo not shown) [15k], in data set [1], the “Stability in mouse liver microsomes (in words)” value is on record as “stable”, the intrinsic metabolic clearance (CLint scaled) was less than 49.5 mL/min/kg and the “Predicted hepatic clearance mCLHEP” value is reported as less than 31.9 mL/min/kg. The “Stability in human liver microsomes (in words)” value in data set [2] is reported as “stable”. Moreover, in data set [2] (human, liver microsomes), the CLint scaled is less than 23.1 mL/min/kg and the “Predicted hepatic clearance hCLHEP” value is on record as less than 10.7 mL/min/kg. In addition, the “Stability in human S9 fractions (in words)” value in data set [3] was “stable”. Moreover, the “CLHEP in Human Liver S9 fractions” value in data set [3] (human liver S9) is less than 1.0 mL/min/kg. This molecule also gave an intrinsic clearance (CLint scaled) in data set [3] (human, liver S9 fractions) of 2.6 mL/min/kg.

With `Cc1cc(NC(=O)Cn2nnc(-c3cccnc3)n2)n(C2CCCCC2)n1` [16a], at GIRK1/2, the “Loss of GIRK1/2 potency/activity relative to 15a” value is on record as greater than 20 fold.

For `Cc1cc(NC(=O)Cn2cc(-c3ccccc3)nn2)n(C2CCCCC2)n1` [17a], the intrinsic clearance (CLint scaled) in data set [1] is 596 mL/min/kg; in data set [2] (human, liver microsomes), 54.6 mL/min/kg.

As to `Cc1cc(NC(=O)Cn2nnc(-c3cccc(F)c3)n2)n(C2CCCCC2)n1` [16g], the CLint scaled in data set [1] is 2710 mL/min/kg; in data set [2] (human, liver microsomes), 162 mL/min/kg. Besides, the “Selectivity GIRK1/2 vs GIRK1/4 (in words)” value at GIRK1/2 was “more selective for GIRK1/2 vs. GIRK1/4”.

As to `Cc1cc(NC(=O)Cn2nnc(-c3ccccc3)n2)n(C2CCCCC2)n1` [15a], the CLint scaled is 2920 mL/min/kg in data set [1] and 186 mL/min/kg in data set [2] (human, liver microsomes).

Consider `Cc1cc(NC(=O)Cn2ccc(-c3ccccc3)n2)n(C2CCCCC2)n1` [17e], for which the “GIRK1/2 potency, fold less potent than 17f” value on GIRK1/2 (17e vs 17f) is recorded as ~ 8 fold.

For `Cc1cc(NC(=O)Cn2nnc(-c3ccccn3)n2)n(C2CCCCC2)n1` [16b], on GIRK1/2, the “Loss of GIRK1/2 potency/activity relative to 15a” value is greater than 20 fold.

Regarding `Cc1cc(NC(=O)Nc2ccc(F)c(F)c2)n(Cc2ccccc2)n1` [compound 1, reference compound], on GIRK1/2, the “Selectivity GIRK1/2 vs GIRK1/4 (in words)” value is on record as “activate GIRK1/2 preferentially over GIRK1/4”.

In the case of `Cc1cc(NC(=S)Cn2nnc(-c3ccccc3)n2)n(C2CCCCC2)n1` [15b], in data set [1], the CLint scaled was greater than 5930 mL/min/kg and the “Predicted hepatic clearance mCLHEP” value was greater than 88.7 mL/min/kg. Also, in data set [2] (human, liver microsomes), the CLint scaled is 346 mL/min/kg. Moreover, in data set [4], the “Recovery in mouse plasma (in words)” value is reported as “poor recovery”. Further, the “Loss of GIRK1/2 potency/activity relative to 15a” value at GIRK1/2 is roughly 7 fold.

Regarding `Cc1cc(NC(=O)Cn2nnc(-c3ccccc3)n2)n(C2CCC(F)(F)CC2)n1` [15d], the CLint scaled in data set [1] is 723 mL/min/kg; in data set [2] (human, liver microsomes), 77.3 mL/min/kg.

In the case of `Cc1cc(NC(=O)Cn2nnc(-c3ccc(Cl)c(Cl)c3)n2)n(C2CCCCC2)n1` [16d], the CLint scaled in data set [1] was 489 mL/min/kg; in data set [2] (human, liver microsomes), 99.9 mL/min/kg.

In the case of `Cc1cc(NC(=O)Cn2nncc2-c2ccccc2)n(C2CCCCC2)n1` [17b], the CLint scaled was 3490 mL/min/kg in data set [1] and 209 mL/min/kg in data set [2] (human, liver microsomes).

For orientation: CLint scaled means a measure of how fast metabolising enzymes remove a compound, apart from limits set by blood flow.

(Values after publication PMC6398930 (Bioorganic & medicinal chemistry letters, 2019).)
